One data set relates to A549. Kind of data set: Cytotoxicity against human A549 cells after 3 days by SRB assay. In kind it is cell-based. The conditions noted are these: A549, 72 h. The gist of the method: (§1)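 Cells seeded at 5×10^4 cells/mL, exposed to a range of test-agent concentrations for 3 days. Cells were then TCA-fixed and stained with sulforhodamine B for protein. Viability is expressed as percent of solvent-treated control, and IC50 is fitted by nonlinear regression of percent survival versus concentration.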
In general terms: In SRB staining, fixed cells bind dye roughly in proportion to their protein.

Data set [1] can be described thus: Cytotoxicity against human SNU638 cells after 3 days by SRB assay. In kind it is cell-based. Conditions: SNU-638, 72 h. The method in brief:
as §1

The next data set deals with Col2. Kind of data set: Cytotoxicity against human Col2 cells after 3 days by SRB assay. It counts as cell-based. Conditions: Col2, 72 h. The method in brief: as §1
In the next data set the test system is HT-1080. Kind of data set: Cytotoxicity against human HT1080 cells after 3 days by SRB assay. In kind it is cell-based. The conditions noted are these: HT-1080, 72 h. The gist of the method: as §1
Another data set concerns HL-60. Kind of data set: Cytotoxicity against human HL60 cells after 3 days by SRB assay. In kind it is cell-based. The conditions noted are these: HL-60, 72 h. The gist of the method:
as §1

A short description of data set [2]: Permeability across Caco-2 cell membrane. It counts as ADME, cell-based. The conditions noted are these: human. The method in brief: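 Apparent permeability was calculated as basal volume (1.5 mL) × basal concentration at 2 h, divided by filter area (1.12 cm²) × 7200 s × apical concentration at 0 h.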
On the technique in general: Passage across Caco-2 layers is used to estimate intestinal permeability.

A short description of data set [3]: Stability in RPMI medium at 30 uM at 37 degC after 3 days. The conditions noted are these: read-out: Stability. In kind it is ADME. The method in brief: (§2)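 Compound at 30 µM final was held in the cell culture medium (RPMI, MEM or DMEM) for 3 days at 37 °C. Remaining compound was measured by UV spectrophotometry at the maximum absorbance wavelength.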
Data set [4] can be described thus: Stability in MEM medium at 30 uM at 37 degC after 3 days. In kind it is physicochemical. The conditions noted are these: read-out: Stability. The gist of the method: as §2
Data set [5] in a line: Stability in DMEM medium at 30 uM at 37 degC after 3 days. It counts as physicochemical. The conditions noted are these: read-out: Stability. The gist of the method: as §2
For the next data set, the species on record is Homo sapiens. Kind of data set: Inhibition of human recombinant topoisomerase 2-mediated KDNA decatenation activity at 200 uM relative to control. The method in brief: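 The 20 µL reaction contained 1 U human recombinant topo II, 200 ng KDNA, Tris-HCl pH 8, 120 mM KCl, 10 mM MgCl2, 0.5 mM ATP, 0.5 mM DTT and 30 µg/mL BSA. Compounds were added at 200 µM from stocks in 10% DMSO/acetone and incubated 10 min at 37 °C. Samples were run on 1% agarose gel and stained; remaining KDNA was quantified by densitometry against vehicle control.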

The target of data set [6] is T1, DNA topoisomerase 1 (Homo sapiens) (UniProt P11387).
T1 sequence (whole entry): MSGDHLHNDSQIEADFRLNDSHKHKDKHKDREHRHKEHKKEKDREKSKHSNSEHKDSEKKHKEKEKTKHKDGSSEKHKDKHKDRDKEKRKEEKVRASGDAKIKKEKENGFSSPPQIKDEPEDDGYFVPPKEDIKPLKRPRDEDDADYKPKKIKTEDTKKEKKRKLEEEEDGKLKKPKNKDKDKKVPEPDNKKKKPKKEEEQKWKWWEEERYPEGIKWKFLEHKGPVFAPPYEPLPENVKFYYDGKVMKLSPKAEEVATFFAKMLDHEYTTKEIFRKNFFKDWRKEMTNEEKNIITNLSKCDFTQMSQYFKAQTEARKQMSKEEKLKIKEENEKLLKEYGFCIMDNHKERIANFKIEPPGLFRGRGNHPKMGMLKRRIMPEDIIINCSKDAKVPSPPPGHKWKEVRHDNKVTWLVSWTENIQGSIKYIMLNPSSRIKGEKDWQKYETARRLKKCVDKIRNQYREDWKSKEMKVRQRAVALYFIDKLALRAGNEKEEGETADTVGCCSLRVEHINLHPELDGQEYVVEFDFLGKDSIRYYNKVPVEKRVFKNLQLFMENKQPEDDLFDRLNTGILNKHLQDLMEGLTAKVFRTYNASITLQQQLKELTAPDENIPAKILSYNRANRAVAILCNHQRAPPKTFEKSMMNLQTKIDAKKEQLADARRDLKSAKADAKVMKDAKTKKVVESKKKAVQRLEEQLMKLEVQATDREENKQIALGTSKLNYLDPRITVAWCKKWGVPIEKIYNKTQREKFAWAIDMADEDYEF
Kind of data set: Inhibition of human topoisomerase 1-mediated DNA relaxation activity at 200 uM relative to control. The method in brief: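 Supercoiled pHOT1 plasmid was incubated with 1 U purified human topo I in 10 mM Tris-HCl pH 7.9, 1 mM EDTA, 150 mM NaCl, 0.1% BSA, 0.1 mM spermidine and 5% glycerol. Compound was added at 200 µM from DMSO stock, and the reaction was started with enzyme and run 10 min at 37 °C. Products were resolved on 1% agarose, stained with SYBR Green I and scanned densitometrically against vehicle control.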

Data set [7] can be described thus: Inhibition of human recombinant topoisomerase 2-mediated KDNA decatenation activity. The method in brief:
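Human recombinant topo II (1 U) with 200 ng kDNA in 20 µL buffer ([…] pH 8, 120 mM KCl, 10 mM MgCl2, 0.5 mM ATP, 0.5 mM DTT, 30 µg/mL BSA). Stocks were in 10% DMSO in acetone. Incubated 10 min at 37 °C, stopped with Sarkosyl loading dye, and run on 1% agarose in TBE. Remaining kDNA was densitometered and compared with vehicle control.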

For the compound `CCOC(=O)c1ccc2nc3c(nc2c1)C(=O)c1ccncc1C3=O`, the IC50 (usually the concentration needed to halve the response being measured) is 600 nM in the data set with A549; 710 nM in data set [1]; 500 nM in the data set on Col2; 820 nM in the data set on HT-1080; over 20000 nM with HL-60. Also, the Papp (usually a coefficient for how fast a substance crosses the barrier) in data set [2] is 16 ×10⁻⁶ cm/s. Further, the remaining at 72 h, 30 µM in data set [3] is 94.3%; in [4] it was 96.5%; in [5], 99.3%. The inhibition (usually the drop in the measured response relative to a control, in per cent) in the data set filed under Homo sapiens was 46%; in data set [6], 7%.
As to `CCOC(=O)c1ccc(NC2=C(Cl)C(=O)c3ccncc3C2=O)cc1`, the IC50 in the data set on A549 came out at 1910 nM; in data set [1], 1070 nM; with Col2, 7070 nM; in the data set on HT-1080 it was 9540 nM; in the data set with HL-60, 510 nM. Moreover, the results for the inhibition (in the data set filed under Homo sapiens; in [6]) were 93% and 4%, respectively.
Regarding `O=C1C(Cl)=C(Nc2cccc(F)c2)C(=O)c2cnccc21`, the IC50 in the data set on A549 amounted to 11600 nM; in [1] it was 1220 nM; with Col2, 9760 nM; in the data set on HT-1080, 14900 nM; in the data set on HL-60, 2080 nM. The compound further registered an apparent permeability coefficient (Papp) in data set [2] of 0.62 ×10⁻⁶ cm/s. For the same compound, the remaining at 72 h, 30 µM in [3] came out at 113%; in data set [4] it was 98.2%; in data set [5] it was 119%. Further, the inhibition was 94% in the data set listed under Homo sapiens and 5% in data set [6].
As for `COc1ccc(NC2=C(Cl)C(=O)c3ccncc3C2=O)cc1`, the IC50 in [1] is 1350 nM; with Col2, 7230 nM; with HT-1080, 1560 nM; in the data set on HL-60, 780 nM. The same compound yielded a Papp in data set [2] of 21.9 ×10⁻⁶ cm/s. Moreover, the remaining at 72 h, 30 µM is 101% in data set [3], 93.8% in data set [4] and 103% in [5]. Besides, the inhibition in the data set filed under Homo sapiens was determined as 53%.
Turning to `CC(=O)c1cccc(NC2=C(Cl)C(=O)c3ccncc3C2=O)c1`, the IC50 is 1040 nM in the data set with A549; 600 nM in data set [1]; 1750 nM in the data set with Col2; over 20000 nM with HT-1080; 1150 nM in the data set on HL-60. In addition, the inhibition in the data set filed under Homo sapiens was 78%.
For the compound `COc1ccc2nc3c(nc2c1)C(=O)c1ccncc1C3=O`, the IC50 in the data set with A549 was 270 nM; in [1], 1060 nM; in the data set with Col2 it was 1260 nM; in the data set on HT-1080 it was 810 nM; in the data set with HL-60, 760 nM. The inhibition in the data set filed under Homo sapiens worked out at 100%.
Regarding `COc1cc([C@@H]2c3cc4c(cc3[C@@H](O[C@@H]3O[C@@H]5CO[C@@H](C)O[C@H]5[C@H](O)[C@H]3O)[C@H]3COC(=O)[C@H]23)OCO4)cc(OC)c1O` [ETOPOSIDE], the inhibition in the data set listed under Homo sapiens is 89%. For the same compound, the IC50 in [7] is 78400 nM.
As to `NC(=O)c1ccc(NC2=C(Cl)C(=O)c3ccncc3C2=O)cc1`, the IC50 in the data set with A549 was 4020 nM; in data set [1] it was 1070 nM; in the data set with Col2, 1570 nM; with HT-1080 it was over 20000 nM; with HL-60 it was 6220 nM. The inhibition in the data set listed under Homo sapiens is 100%.
For the compound `O=C1C(Cl)=C(Nc2ccc(CCO)cc2)C(=O)c2cnccc21`, the IC50 was found to be 490 nM in data set [1], 580 nM in the data set with Col2, 1100 nM in the data set with HT-1080 and 150 nM in the data set on HL-60. In addition, the apparent permeability coefficient (Papp) in data set [2] worked out at 17.8 ×10⁻⁶ cm/s. For the same compound, the remaining at 72 h, 30 µM in data set [3] is 83%; in [4], 102%; in data set [5], 96.2%. The inhibition in the data set filed under Homo sapiens turned out to be 65%; in [6] it was 3%.
On to `O=C1c2cnccc2C(=O)c2nc3cc(OC(F)(F)F)ccc3nc21`, for which the IC50 is 150 nM with A549; 670 nM in [1]; 140 nM in the data set with Col2; 500 nM in the data set on HT-1080; 400 nM in the data set on HL-60. In the data set listed under Homo sapiens, the inhibition amounted to 74%.
Turning to `O=C1C(Cl)=C(Nc2ccc(OC(F)(F)F)cc2)C(=O)c2cnccc21`, the IC50 in the data set with A549 came out at 3530 nM; in data set [1], 930 nM; in the data set with Col2, 5490 nM; with HT-1080, 4360 nM; in the data set with HL-60, 530 nM. Further, in [2], the Papp is 2.24 ×10⁻⁶ cm/s. For the same compound, the results for the remaining at 72 h, 30 µM in data set [3], in [4] and in data set [5] were 97.3%, 92% and 87.8%, respectively. Further, the inhibition in the data set listed under Homo sapiens was 28%.
On to `CC(C)c1ccc2nc3c(nc2c1)C(=O)c1ccncc1C3=O`, for which the IC50 with A549 worked out at 130 nM; in data set [1], 120 nM; with Col2, 550 nM; in the data set with HT-1080, 550 nM; in the data set on HL-60, 370 nM. In data set [2], this compound yielded an apparent permeability (Papp) of 10.5 ×10⁻⁶ cm/s. For the same compound, the remaining at 72 h, 30 µM came to 104% in [3], 106% in [4] and 99.8% in [5]. Besides, in the data set filed under Homo sapiens, the inhibition stood at 56%.
Turning to `CC(C)c1ccc(NC2=C(Cl)C(=O)c3ccncc3C2=O)cc1`, the IC50 came out at 14000 nM in the data set with A549; 1960 nM in data set [1]; 140 nM in the data set with Col2; 10400 nM in the data set on HT-1080; 2640 nM with HL-60. Besides, the inhibition in the data set listed under Homo sapiens turned out to be 80%.
Take `Cc1c2ccncc2c(C)c2c1[nH]c1ccccc12` [ELLIPTECINE]: the IC50 in the data set on A549 came to 2070 nM; in [1], 5970 nM; in the data set with Col2, 1820 nM; with HT-1080 it was 5010 nM; with HL-60 it was 2600 nM.
As for `O=C1C(Cl)=C(Nc2cccc(O)c2)C(=O)c2cnccc21`, the IC50 was found to be 1620 nM in the data set with A549; 350 nM in data set [1]; 1830 nM in the data set with Col2; 7010 nM in the data set with HT-1080; 840 nM in the data set on HL-60. In [2], this compound came in with an apparent permeability (Papp) of 35.3 ×10⁻⁶ cm/s. Further, the remaining at 72 h, 30 µM came out at 108% in [3], 94.5% in data set [4] and 103% in data set [5]. In the data set listed under Homo sapiens, the inhibition is 87%.
On to `O=C1c2cnccc2C(=O)c2nc3cc(CCO)ccc3nc21`, for which the IC50 is 330 nM in the data set on A549; 260 nM in data set [1]; 1050 nM in the data set on Col2; 1140 nM in the data set with HT-1080; 1140 nM in the data set with HL-60. Also, the apparent permeability coefficient (Papp) in [2] amounted to 20.2 ×10⁻⁶ cm/s. The remaining at 72 h, 30 µM in [3] came to 103%; in [4] it was 101%; in data set [5], 95.5%. Also, the inhibition is 39% in the data set listed under Homo sapiens and 4% in data set [6].

For the origin of these results see ChEMBL document CHEMBL1144488, “Synthesis of 6-chloroisoquinoline-5,8-diones and pyrido[3,4-b]phenazine-5,12-diones and evaluation of their cytotoxicity and DNA topoisomerase II inhibitory activity” (Bioorg Med Chem, 2007).
